Measured values as given in ChEMBL document CHEMBL3352301, “Novel sulfonyl(thio)urea derivatives act efficiently both as insulin secretagogues and as insulinomimetic compounds” (Eur J Med Chem, 2014).
The source made the active and inactive calls. The rule behind the calls is not given here.

Assays:
[1] = molecular target: ATP-binding cassette sub-family C member 8 (Homo sapiens, UniProt Q09428); assay: Binding affinity to SUR1 (unknown origin)
Rattus norvegicus [2] = assay: Antihyperglycemic activity in fasted hyperglycemic Wistar rat assessed as serum glucose level at 10 mg/kg, po measured 15 mins post dose by oral glucose tolerance test (reference value: 177.46 +/- 5.95 mg/dL); format: functional
Outline: (§1)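 Rats fasted at least 16 h (water free) were given glucose 4 g/kg by oral gavage; test compounds 10 mg/kg were gavaged in 0.3% Tween 80. Tail-vein blood was taken before dosing and at 15, 30, 60 and 180 min, then centrifuged. Serum glucose was measured by the glucose oxidase method. Six determinations per group, mean ± S.E.M.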

Rattus norvegicus [3] = assay: Antihyperglycemic activity in fasted hyperglycemic Wistar rat assessed as serum glucose level at 10 mg/kg, po measured 30 mins post dose by oral glucose tolerance test (reference value: 190.15 +/- 1.77 mg/dL); format: functional; outline: as §1
Rattus norvegicus [4] = assay: Antihyperglycemic activity in fasted hyperglycemic Wistar rat assessed as serum glucose level at 10 mg/kg, po measured 60 mins post dose by oral glucose tolerance test (reference value: 182.55 +/- 6.95 mg/dL); format: functional; outline: as §1
Rattus norvegicus [5] = assay: Antihyperglycemic activity in fasted hyperglycemic Wistar rat assessed as serum glucose level at 10 mg/kg, po measured 180 mins post dose by oral glucose tolerance test (reference value: 141.15 +/- 4.47 mg/dL); format: functional; outline: as §1
Rattus norvegicus [6] = assay: Insulin secretagogue activity in fasted hyperglycemic Wistar rat assessed as insulin level at 10 mg/kg, po measured 15 mins post dose by ELISA method (reference value: 2.84 +/- 0.002 ng/mL); format: functional
Rattus norvegicus [7] = assay: Insulin secretagogue activity in fasted hyperglycemic Wistar rat assessed as insulin level at 10 mg/kg, po measured 30 mins post dose by ELISA method (reference value: 0.75 +/- 0.007 ng/mL); format: functional
Rattus norvegicus [8] = assay: Insulin secretagogue activity in fasted hyperglycemic Wistar rat assessed as insulin level at 10 mg/kg, po measured 60 mins post dose by ELISA method (reference value: 0.59 +/- 0.004 ng/mL); format: functional
Rattus norvegicus [9] = assay: Insulin secretagogue activity in fasted hyperglycemic Wistar rat assessed as insulinogenic index ratio at 10 mg/kg, po by ELISA method (reference value: 0.66 ng/mg); format: functional
Outline: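 Serum insulin (ELISA) and glucose (glucose oxidase) were sampled from 0 to 60 min after oral glucose 4 g/kg plus compound 10 mg/kg gavage in fasted rats. Incremental areas under the curves were computed. Insulinogenic index = AUC insulin / AUC glucose over 0–60 min.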

Rattus norvegicus [10] = assay: Effect on glycogen content in skeletal muscle of fasted hyperglycemic Wistar rat assessed per gram of tissue at 10 mg/kg, po measured 3 hrs post dose (reference value: 8.6 +/- 1 mg/g of tissue); format: functional
Rattus norvegicus [11] = assay: Effect on glycogen content in liver of fasted hyperglycemic Wistar rat assessed per gram of tissue at 10 mg/kg, po measured 3 hrs post dose (reference value: 14.6 +/- 1.27 mg/g of tissue); format: functional
Rattus norvegicus [12] = assay: Toxicity in fasted hyperglycemic Wistar rat assessed as LDH level at 10 mg/kg, po by spectrophotometry based LDH release assay (reference value: 75.63 +/- 7.08 IU/L); format: organism-based; design: dose 10 mg/kg, route oral; conditions: in vivo
[13] = Effect on glucose uptake in Wistar rat soleus muscle assessed per mg of protein at 1 uM by liquid scintillation counting based [14C]-2-deoxy-D-glucose uptake assay (reference value: 0.16 +/- 0.03 nmol glucose/mg protein); format: functional
[14] = Effect on glucose uptake in Wistar rat soleus muscle assessed per mg of protein at 10 uM by liquid scintillation counting based [14C]-2-deoxy-D-glucose uptake assay (reference value: 0.16 +/- 0.03 nmol glucose/mg protein); format: functional
Soleus muscle [15] = assay: Stimulation of glucose uptake in Wistar rat soleus muscle assessed as glucose level per mg of protein at 100 uM by liquid scintillation counting based [14C]-2-deoxy-D-glucose uptake assay (reference value: 0.16 +/- 0.03 nmol glucose/mg protein); format: functional
Soleus muscle [16] = assay: Stimulation of glucose uptake in Wistar rat soleus muscle at 10 uM in presence of 100 nM PI-3K inhibitor wortmannin by liquid scintillation counting based [14C]-2-deoxy-D-glucose uptake assay; format: functional, tissue-based
Outline: (§2)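 Rat soleus in Krebs-Ringer bicarbonate (37 °C, O2/CO2 95:5, pH 7.4). Inhibitor or modulator (wortmannin 100 nM, H89, PMA 100 nM or cycloheximide) was present through a 30 min preincubation and a 60 min incubation, with or without compound. 14C-2-deoxy-D-glucose was added during incubation only. Uptake by scintillation counting normalised to Lowry protein; n=4 of 3 independent experiments.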

Soleus muscle [17] = assay: Stimulation of glucose uptake in Wistar rat soleus muscle at 10 uM in presence of 10 uM PKA inhibitor H89 by liquid scintillation counting based [14C]-2-deoxy-D-glucose uptake assay; format: functional, tissue-based; outline: as §2
Soleus muscle [18] = assay: Stimulation of glucose uptake in Wistar rat soleus muscle at 10 uM in presence of 100 nM PMA by liquid scintillation counting based [14C]-2-deoxy-D-glucose uptake assay; format: functional, tissue-based; outline: as §2
Soleus muscle [19] = assay: Stimulation of glucose uptake in Wistar rat soleus muscle at 10 uM in presence of 350 uM cycloheximide by liquid scintillation counting based [14C]-2-deoxy-D-glucose uptake assay; format: functional, tissue-based; outline: as §2
Soleus muscle [20] = assay: Stimulation of protein synthesis in Wistar rat soleus muscle at 10 uM by liquid scintillation counting based 1-[U-14C]leucine incorporation assay; format: functional, tissue-based
Outline: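 Soleus muscles from fasted rats were preincubated 30 min in Krebs-Ringer bicarbonate (O2/CO2 95:5, pH 7.4), then incubated 60 min with compound and L-[U-14C]leucine. The reaction was stopped with cold TCA (7% final). Incorporation was expressed as cpm/mg protein (Lowry); n=4 of 3 independent experiments.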

Soleus muscle [21] = assay: Increase in GLUT4 expression in Wistar rat soleus muscle at 20 uM after 60 mins by polyacrylamide gel electrophoresis and immunoblotting analysis; format: functional, tissue-based
Soleus muscle [22] = assay: Increase in GLUT4 expression in Wistar rat soleus muscle at 20 uM after 60 mins in presence of 350 uM cycloheximide by polyacrylamide gel electrophoresis and immunoblotting analysis; format: functional, tissue-based
Soleus muscle [23] = assay: Increase in GLUT4 expression in Wistar rat soleus muscle membranes at 10 uM after 60 mins by immunofluorescence analysis; format: functional, cell membranes
Outline: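 Soleus was taken after 60 min in vitro incubation, or 180 min after oral gavage at 10 mg/kg. Tissue was fixed in 4% paraformaldehyde, paraffin-embedded and cut at 5 µm, with citrate antigen retrieval. Sections were stained with mouse anti-GLUT4 (1:500, overnight) then Cy3 anti-mouse, with DAPI counterstain. GLUT4 distribution was assessed qualitatively.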

Rattus norvegicus [24] = assay: Increase in GLUT4 expression in soleus muscle membranes of Wistar rat at 10 mg/kg, po after 180 mins by immunofluorescence analysis; conditions: Membrane

ATP-binding cassette sub-family C member 8, sequence (Q09428 whole entry): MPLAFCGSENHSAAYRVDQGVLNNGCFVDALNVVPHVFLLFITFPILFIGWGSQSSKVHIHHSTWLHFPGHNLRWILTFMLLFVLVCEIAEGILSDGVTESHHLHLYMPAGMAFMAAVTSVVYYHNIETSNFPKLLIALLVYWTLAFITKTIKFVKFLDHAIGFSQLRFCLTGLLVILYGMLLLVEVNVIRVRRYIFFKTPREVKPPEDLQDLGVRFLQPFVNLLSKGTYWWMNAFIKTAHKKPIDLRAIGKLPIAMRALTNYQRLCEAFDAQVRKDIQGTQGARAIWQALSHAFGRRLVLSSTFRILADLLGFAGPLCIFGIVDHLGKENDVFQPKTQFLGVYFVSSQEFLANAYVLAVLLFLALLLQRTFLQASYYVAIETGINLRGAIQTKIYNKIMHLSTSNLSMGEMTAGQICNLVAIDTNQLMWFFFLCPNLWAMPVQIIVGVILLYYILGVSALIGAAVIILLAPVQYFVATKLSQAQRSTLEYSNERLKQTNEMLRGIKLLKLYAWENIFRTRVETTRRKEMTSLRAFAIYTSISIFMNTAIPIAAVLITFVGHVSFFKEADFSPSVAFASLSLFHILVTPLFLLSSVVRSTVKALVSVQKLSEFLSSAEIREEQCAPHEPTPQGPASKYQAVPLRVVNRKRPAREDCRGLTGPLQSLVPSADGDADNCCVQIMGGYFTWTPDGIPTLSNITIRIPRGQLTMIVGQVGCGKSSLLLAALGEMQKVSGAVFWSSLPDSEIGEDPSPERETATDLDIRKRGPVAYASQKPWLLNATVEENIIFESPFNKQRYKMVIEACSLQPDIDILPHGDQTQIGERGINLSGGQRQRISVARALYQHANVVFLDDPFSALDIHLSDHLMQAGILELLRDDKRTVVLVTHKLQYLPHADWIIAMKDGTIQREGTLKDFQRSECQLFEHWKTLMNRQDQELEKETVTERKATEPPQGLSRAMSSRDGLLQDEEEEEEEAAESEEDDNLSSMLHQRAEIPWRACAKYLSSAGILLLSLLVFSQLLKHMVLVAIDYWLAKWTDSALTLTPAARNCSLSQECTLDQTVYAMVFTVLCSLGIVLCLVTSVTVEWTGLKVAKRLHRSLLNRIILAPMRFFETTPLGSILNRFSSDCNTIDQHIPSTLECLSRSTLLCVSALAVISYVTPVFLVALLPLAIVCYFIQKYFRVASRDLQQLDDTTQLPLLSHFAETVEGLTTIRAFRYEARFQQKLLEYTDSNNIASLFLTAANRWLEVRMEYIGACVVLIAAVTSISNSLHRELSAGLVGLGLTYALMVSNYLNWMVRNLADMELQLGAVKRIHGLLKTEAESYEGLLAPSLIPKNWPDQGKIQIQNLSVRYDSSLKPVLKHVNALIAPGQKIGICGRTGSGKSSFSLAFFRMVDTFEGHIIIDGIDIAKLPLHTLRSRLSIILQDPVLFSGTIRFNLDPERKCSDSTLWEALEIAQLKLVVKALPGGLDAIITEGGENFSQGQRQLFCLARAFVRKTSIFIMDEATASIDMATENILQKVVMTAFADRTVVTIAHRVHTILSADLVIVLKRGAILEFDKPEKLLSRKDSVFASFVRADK

| SMILES | Activity (Rattus norvegicus [2]) | Activity (Rattus norvegicus [3]) | Activity (Rattus norvegicus [4]) | Activity (Rattus norvegicus [5]) | Activity (Rattus norvegicus [6]) | Activity (Rattus norvegicus [7]) | Activity (Rattus norvegicus [8]) | Ratio (Rattus norvegicus [9]) | Activity (Rattus norvegicus [10]) | Activity (Rattus norvegicus [11]) | Activity (Rattus norvegicus [12]) | other results |
| --- | --- | --- | --- | --- | --- | --- | --- | --- | --- | --- | --- | --- |
| COc1cc(NC(C)=O)c(Cl)cc1C(=O)NCCc1ccc(S(=O)(=O)NC(=O)NC2CCCCC2)cc1 | – | – | – | – | – | – | – | – | – | – | – | Kd [1]: 0.38 nM |
| COc1ccc(S(=O)(=O)NCCc2ccc(S(=O)(=O)NC(=S)Nc3ccc(Cl)cc3)cc2)cc1 | 141.45 mg/dL | 158.69 mg/dL | 151.74 mg/dL | 139.54 mg/dL | 2.69 ng/mL | 0.71 ng/mL | 0.52 ng/mL | 0.72 ng/mg | 28.51 mg | 69.35 mg | 73.92 IU/L | – |
| O=S(=O)(NC(=S)Nc1ccccc1)c1ccc(CCNS(=O)(=O)c2cccs2)cc1 | 150.23 mg/dL | 141.6 mg/dL | 140.96 mg/dL | 139.26 mg/dL | 3.01 ng/mL | 1.19 ng/mL | 1.46 ng/mL | 1.06 ng/mg | 20.69 mg | 7.68 mg | 72.19 IU/L | Activity [13]: 0.35 nmol; Activity [14]: 0.3 nmol; Activity (Soleus muscle [15]): 0.32 nmol; Activity (Soleus muscle [16]): inactive; Activity (Soleus muscle [17]): inactive; Activity (Soleus muscle [18]): inactive; Activity (Soleus muscle [19]): inactive; Activity (Soleus muscle [20]): Active; Activity (Soleus muscle [21]): Active; Activity (Soleus muscle [22]): inactive; Activity (Soleus muscle [23]): Active; Activity (Rattus norvegicus [24]): Active |
| O=S(=O)(NC(=S)Nc1ccccc1)c1ccc(CCNS(=O)(=O)c2cccc3cccnc23)cc1 | 147.97 mg/dL | 160.22 mg/dL | 140.08 mg/dL | 139.63 mg/dL | 2.26 ng/mL | 1.36 ng/mL | 0.6 ng/mL | 0.84 ng/mg | 9.93 mg | 11.33 mg | 71.3 IU/L | – |
| CC1(C)C2CCC1(CS(=O)(=O)NCCc1ccc(S(=O)(=O)NC(=S)Nc3ccccc3)cc1)C(=O)C2 (stereo not given) | 151.58 mg/dL | 160.61 mg/dL | 149.03 mg/dL | 149.35 mg/dL | – | – | – | – | – | – | – | – |
| O=S(=O)(NCCc1ccc(S(=O)(=O)NC(=S)Nc2ccccc2)cc1)c1ccccc1 | 146.02 mg/dL | 151.62 mg/dL | 158.27 mg/dL | 134.44 mg/dL | 0.39 ng/mL | 0.35 ng/mL | 0.78 ng/mL | 0.31 ng/mg | 6.93 mg | 10.66 mg | 68.09 IU/L | – |
| COc1cc(NC(=O)CO[C@H]2O[C@H](CO)[C@@H](O)[C@H](O)[C@H]2O)c(Cl)cc1C(=O)NCCc1ccc(S(=O)(=O)NC(=O)NC2CCCCC2)cc1 | – | – | – | – | – | – | – | – | – | – | – | Kd [1]: 2.08 nM |
| COc1ccc(Cl)cc1C(=O)NCCc1ccc(S(=O)(=O)NC(=O)NC2CCCCC2)cc1 [GLYBURIDE] | 140.49 mg/dL | 135.24 mg/dL | 128.34 mg/dL | 124.28 mg/dL | 3.83 ng/mL | 2.66 ng/mL | 2.46 ng/mL | 1.98 ng/mg | 17.46 mg | 8.71 mg | 41.08 IU/L | – |
| COc1ccc(S(=O)(=O)NCCc2ccc(S(=O)(=O)NC(=S)Nc3ccccc3)cc2)cc1 | 150.98 mg/dL | 144.75 mg/dL | 154.79 mg/dL | 124.7 mg/dL | 2.75 ng/mL | 0.7 ng/mL | 0.53 ng/mL | 0.77 ng/mg | 7.24 mg | 104.25 mg | 108.01 IU/L | – |
| Cc1ccc(S(=O)(=O)NCCc2ccc(S(=O)(=O)NC(=S)Nc3ccccc3)cc2)cc1 | 151.25 mg/dL | 157.14 mg/dL | 173.51 mg/dL | 152.6 mg/dL | – | – | – | – | – | – | – | – |
| CC(C)c1cc(C(C)C)c(S(=O)(=O)NCCc2ccc(S(=O)(=O)NC(=S)Nc3ccccc3)cc2)c(C(C)C)c1 | 149.51 mg/dL | 168.72 mg/dL | 152.76 mg/dL | 142.08 mg/dL | – | – | – | – | – | – | – | – |
| COc1ccc(S(=O)(=O)NCCc2ccc(S(=O)(=O)NC(=O)Nc3cccc4ccccc34)cc2)cc1 | 155.68 mg/dL | 156.4 mg/dL | 157.9 mg/dL | 143.6 mg/dL | – | – | – | – | – | – | – | – |
| O=S(=O)(NCCc1ccc(S(=O)(=O)NC(=S)Nc2ccccc2)cc1)c1ccc(F)cc1 | 148.8 mg/dL | 165.7 mg/dL | 165.3 mg/dL | 146.4 mg/dL | – | – | – | – | – | – | – | – |
